Measurements published in PubChem BioAssay.
Calls of active or inactive are those of the source. Rule as the data show it, unless noted: active = inhibition above about 30%; inactive = the rest.

Experiments:
[1] = reduced viability of SK-BR-3 breast cancer cells – cell-based, 24 h, human, pilot screen (AID 572;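 active = viability at or below 10% of carrier control in both of two separate runs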;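 also: compound exposure lasted between 18 and 24 h rather than exactly 24 h; 100% = carrier-treated control wells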); settings: SK-BR-3 viability, CellTiter-Glo luminescence, at 10 µM, stronger effect = lower value
[2] = HUVEC growth inhibition – cell-based, human, primary screen (AID 575;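 active = viability at or below 30% in both replicate assays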;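 also: 100% = median of untreated cell wells with 0.1% DMSO on each plate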); settings: HUVEC proliferation, CellTiter-Glo luminescence, 72 h; at 10 µM; stronger effect = lower value
Procedure, shortened: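 Material: primary human umbilical vein endothelial cells / Schedule: 72 h exposure, 37 °C, 5% CO2, 30 min RT equilibration / Signal: ATP-based CellTiter-Glo luminescent read / Read-out basis: percent of median DMSO-control luminescence / Control set: 32 DMSO-only cell-control wells (high), 32 MePR drug-control wells (low) per plate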

[3] = MRP1 drug-resistance reversers in H69AR cells – cell-based, doxorubicin co-treatment, pilot screen (AID 601;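 active = viability loss from added drug above about 55%, and viability with drug at most 40%, in both replicates, limit read from the data, passing the limit was not always enough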); settings: CellTiter-Glo, 72 h, at 10 µM; for differential viability (reversal): stronger effect = higher value
[4] = yeast transport mutant growth inhibition pilot in 384-well plates, post-Golgi transport modulator project (AID 636; in the data active = inhibition above about 31%); settings: absorbance 615 nm, about 18 h, stronger effect = higher value
[5] = growth suppression of yeast trafficking mutant, preliminary HTS, modulators of trafficking downstream of Golgi apparatus project, 1536-format plate, OD 615 nm (AID 637); settings: yeast transport mutant growth, absorbance 615 nm, 18 h; stronger effect = higher value
[6] = H69AR cells + 2 uM doxorubicin, measured here: viability with 2 uM doxorubicin, stronger effect = lower value
[7] = H69AR cells, compound alone cytotoxicity

Row | Structure (SMILES) | viability [1] | viability [2] | differential viability (reversal) ([3]; H69AR cells + 2 uM doxorubicin) | viability [3, 6] [%] | viability [3, 7] [%] | inhibition [4] | inhibition [5]
1 | O=C(Nc1ccc2[nH]c3c(c2c1)CCCC3)c1ccco1 | 82% (inactive) | 73.1% (inactive) | -3.58% (inactive) | 66.7 | 63.1 | -8.67% (inactive) | -2.73% (inactive)
2 | O=C(CC(SCCO)c1ccc2c(c1)OCO2)c1ccco1 (stereo not given) | 77.5% (inactive) | 95% (inactive) | -17.8% (inactive) | 59.3 | 41.5 | -7.57% (inactive) | -3.65% (inactive)
3 | C=C1[C@@H](C)C2[C@H](Cc3ccccc3)NC(=O)[C@]23OC(=O)CC[C@H](O)CCC[C@H](C)C/C=C/[C@H]3[C@@H]1O (stereo not given in full) | 95% (inactive) | 13.1% (active) | -16.3% (inactive) | 48.2 | 31.9 | -0.26% (inactive) | 0.67% (inactive)
4 | COc1ccccc1NC(=O)C1=C(C)NC(SCC(=O)c2ccc(C)cc2)=C(C#N)C1c1ccco1 (stereo not given) | 81% (inactive) | 72.5% (inactive) | 0.78% (inactive) | 16.8 | 17.6 | 1.1% (inactive) | -3.64% (inactive)
5 | CC(=O)O[C@H]1C(=O)[C@]2(C)[C@H]([C@H](OC(=O)c3ccccc3)[C@]3(O)C[C@H](OC(=O)[C@H](O)[C@@H](NC(=O)c4ccccc4)c4ccccc4)C(C)=C1C3(C)C)[C@]1(OC(C)=O)CO[C@@H]1C[C@@H]2O | 67% (inactive) | 38.8% (inactive) | -69.2% (inactive) | 81.8 | 12.6 | 0.52% (inactive) | -0.67% (inactive)
6 | COc1ccc(CCn2c(=N)c(C(=O)NCc3ccco3)cc3c(=O)n4ccccc4nc32)cc1 | 73% (inactive) | 57.9% (inactive) | -8.4% (inactive) | 64.5 | 56.1 | -6.76% (inactive) | -8.33% (inactive)
7 | CCCCC(=O)O[C@H]1CC[C@H]2[C@@H]3CCc4cc(O)ccc4[C@H]3CC[C@]12C | 82% (inactive) | 1.94% (active) | 13.5% (inactive) | 6.17 | 19.7 | 4.81% (inactive) | 8.33% (inactive)
8 | Cc1cccc(OCC(=O)Nc2cc(C)ccc2O)c1 | 105% (inactive) | 75.3% (inactive) | -14% (inactive) | 51.4 | 37.4 | -6.16% (inactive) | 0.18% (inactive)
9 | COc1ccc2cc(C(c3nnnn3C(C)(C)C)N3CCc4ccccc4C3)c(=O)[nH]c2c1 (stereo not given) | 81% (inactive) | 48.3% (inactive) | 26% (inactive) | 23.1 | 49.1 | -5.33% (inactive) | -2.36% (inactive)
10 | CCOC(=O)c1c(NC(=O)COC(=O)c2c(C)noc2C)sc2c1CCC2 | 63% (inactive) | 35.6% (inactive) | 0.845% (inactive) | 47 | 47.8 | -8.36% (inactive) | -3.87% (inactive)
11 | O=S1(=O)Nc2c(ccc3cccnc23)-c2ccccc21 | 122% (inactive) | 8.06% (active) | -6.77% (inactive) | 56 | 49.2 | -7.5% (inactive) | 9.84% (inactive)
12 | COc1ccccc1NC(=O)N(Cc1ccco1)Cc1cc2c(C)ccc(C)c2[nH]c1=O | 70% (inactive) | 71.1% (inactive) | -28.8% (inactive) | 50.9 | 22.1 | -2.88% (inactive) | -2.55% (inactive)
13 | N#C/C(=C\c1ccc(O)c(O)c1)C(=O)NCCCc1ccccc1 | 88% (inactive) | 43.4% (inactive) | -33.4% (inactive) | 78 | 44.6 | 1.04% (inactive) | 5.5% (inactive)
14 | Oc1c(Cl)cc(Cl)cc1Sc1cc(Cl)cc(Cl)c1O | 143% (inactive) | 1.36% (active) | 0.46% (inactive) | 11 | 11.4 | -0.78% (inactive) | 100% (active)
15 | CCOC(=O)C1CCN(CC(=O)Nc2c(C(=O)OC)[nH]c3ccc(Cl)cc23)CC1 | 103% (inactive) | 65.5% (inactive) | 34.9% (inactive) | 23.5 | 58.4 | -4.4% (inactive) | 3.09% (inactive)
16 | O=C(Nc1cnn(C23CC4CC(CC(C4)C2)C3)c1)c1cnn2c(C(F)(F)F)cc(-c3ccco3)nc12 | 95% (inactive) | 58% (inactive) | 1.52% (inactive) | 51.8 | 53.3 | -0.82% (inactive) | 8.39% (inactive)
17 | COC(=O)c1[nH]c2ccc(C)cc2c1NC(=O)CN1CCCC(C)(C)C1 | 125% (inactive) | 77.6% (inactive) | -3% (inactive) | 42.2 | 39.1 | -5.87% (inactive) | 4.91% (inactive)
18 | CC(=O)O[C@@]12CO[C@@H]1C[C@H](O)[C@@]1(C)C(=O)[C@H](O)C3=C(C)[C@@H](OC(=O)[C@H](O)[C@@H](NC(=O)OC(C)(C)C)c4ccccc4)C[C@](O)([C@@H](OC(=O)c4ccccc4)[C@H]21)C3(C)C | 130% (inactive) | 40.7% (inactive) | -79.6% (inactive) | 98.8 | 19.2 | -4.03% (inactive) | -2.33% (inactive)
19 | COc1cc([C@@H]2c3cc4c(cc3[C@H](O)[C@H]3COC(=O)[C@H]23)OCO4)cc(OC)c1OC | 101% (inactive) | 33.9% (inactive) | -32.5% (inactive) | 63.7 | 31.2 | -2.99% (inactive) | -5.67% (inactive)
20 | Oc1c(I)cc(Cl)c2cccnc12 | 84% (inactive) | 8.13% (active) | -10.4% (inactive) | 46.2 | 35.8 | 4.55% (inactive) | 8.83% (inactive)

Row | Structure (SMILES) | viability [1] | viability [2] | differential viability (reversal) ([3]; H69AR cells + 2 uM doxorubicin) | viability [3, 6] [%] | viability [3, 7] [%] | inhibition [4] | inhibition [5]
21 | CN(C)CCCN1c2ccccc2Sc2ccc(Cl)cc21 | 71% (inactive) | 2.62% (active) | -26.7% (inactive) | 28.3 | 1.67 | -0.91% (inactive) | 7.17% (inactive)
22 | O=C1NC2c3ccccc3C(=O)N2c2c1cnn2-c1ccccc1 (stereo not given) | 98% (inactive) | 80.3% (inactive) | -35.4% (inactive) | 86 | 50.6 | 0.68% (inactive) | 0.91% (inactive)
23 | CC(C)(C)OC(=O)N1CC=C2C(C#N)=C(N)C(C#N)(C#N)C(c3cccs3)C2C1 (stereo not given) | 65% (inactive) | 53.9% (inactive) | -5.04% (inactive) | 57.8 | 52.8 | -1.92% (inactive) | -0.16% (inactive)
24 | CCn1c(=N)n(CC(=O)c2ccco2)c2ccccc21 | 95% (inactive) | 95.5% (inactive) | -38.3% (inactive) | 73.2 | 34.9 | -5.2% (inactive) | -4% (inactive)
25 | CCOC(=O)c1[nH]c2ccc(Br)cc2c1NC(=O)CCN1CCC(C(=O)OCC)CC1 | 115% (inactive) | 77.3% (inactive) | 12% (inactive) | 33.2 | 45.2 | -2.53% (inactive) | 1.27% (inactive)
26 | C=C(C)C1Cc2c(C)nn(-c3nc(C)cc(C)n3)c2C1 (stereo not given) | 105% (inactive) | 71.7% (inactive) | -21.4% (inactive) | 73.7 | 52.3 | -6.58% (inactive) | 13.4% (inactive)
27 | COc1cc(/C=C/C(=O)CC(=O)/C=C/c2ccc(O)c(OC)c2)ccc1O | 116% (inactive) | 56.8% (inactive) | 1.03% (inactive) | 2.06 | 3.09 | -2.34% (inactive) | 3.5% (inactive)
28 | Cc1cc(C(=O)CSc2nc3ccccc3n2CCC#N)c(C)n1Cc1cccs1 | 58% (inactive) | 110% (inactive) | -1.21% (inactive) | 32.9 | 31.7 | -5.41% (inactive) | -3.09% (inactive)
29 | CCCOc1ccc2nc(NC(=O)OC)[nH]c2c1 | 95% (inactive) | 37.3% (inactive) | -30.4% (inactive) | 57.3 | 26.9 | -0.52% (inactive) | -1.5% (inactive)
30 | N#Cc1cc2ccc(N3CCOCC3)cc2cc1C#N | 85% (inactive) | 4.27% (active) | -33.5% (inactive) | 76.9 | 43.4 | -0.91% (inactive) | -3% (inactive)
31 | COC1=CC(=O)CC(C)C12Oc1c(Cl)c(OC)cc(OC)c1C2=O (stereo not given) | 100% (inactive) | 62.8% (inactive) | -31.8% (inactive) | 50 | 18.1 | -2.99% (inactive) | -5.67% (inactive)
32 | COc1cc(NC(=O)c2ccco2)c(OC)cc1NC(=O)CCC(=O)Nc1cc(C)cc(C)c1 | 106% (inactive) | 42.5% (inactive) | -16.3% (inactive) | 69.4 | 53.1 | -6.58% (inactive) | -0.95% (inactive)
33 | CCOC(=O)N1CCC(NC(=O)c2ccc3c(c2)sc2nc(-c4cccc(OC)c4)cn23)CC1 | 80% (inactive) | 52% (inactive) | 8.43% (inactive) | 41.5 | 49.9 | -1.95% (inactive) | -0.98% (inactive)
34 | N=c1c(C(=O)NCc2ccccc2)cc2c(=O)n3ccccc3nc2n1Cc1ccco1 | 93% (inactive) | 79.2% (inactive) | -13.5% (inactive) | 65.5 | 52.1 | -4.25% (inactive) | 0.32% (inactive)
35 | COc1ccc(CCN(C)CCCC(C#N)(c2ccc(OC)c(OC)c2)C(C)C)cc1OC (stereo not given) | 73% (inactive) | 66.8% (inactive) |  |  |  | -2.34% (inactive) | -0.5% (inactive)
36 | CCCn1nc(NC(=O)c2cccs2)c2cc3cc(OC)ccc3nc21 | 102% (inactive) | 56.4% (inactive) | -18.7% (inactive) | 81.8 | 63.1 | -6.58% (inactive) | 2.58% (inactive)
37 | CSc1ccc(-c2cc(=O)c3ccccc3o2)cc1 | 110% (inactive) | 48.1% (inactive) | -16.6% (inactive) | 73.6 | 56.9 | -4.13% (inactive) | -4.55% (inactive)
38 | COc1ccc(CSCCN)cc1Cl | 113% (inactive) | 105% (inactive) | -18.3% (inactive) | 57.5 | 39.2 | -7.33% (inactive) | -2% (inactive)
39 | CCCCCC(=O)O[C@]1(C(C)=O)CC[C@H]2[C@@H]3CCC4=CC(=O)CC[C@]4(C)[C@H]3CC[C@@]21C | 93% (inactive) | 4.16% (active) | 20.6% (inactive) | 2.59 | 23.1 | 5.84% (inactive) | -2% (inactive)
